# Measurements of several laboratories.
# RPS6KA1 C-terminal kinase domain: Ribosomal protein S6 kinase alpha-1, C-terminal kinase domain (RPS6KA1, Homo sapiens, UniProt Q15418)
# RPS6KA1: Ribosomal protein S6 kinase alpha-1 (RPS6KA1, Homo sapiens, UniProt Q15418)
# RPS6KA1 N-terminal kinase domain: Ribosomal protein S6 kinase alpha-1, N-terminal kinase domain (RPS6KA1, Homo sapiens, UniProt Q15418)
SMILES,target,test,test system,conditions,endpoint,value
CNCc1ccccc1-c1csc([C@H](C)Nc2nc(C)nc3cc(OC)c(OC)cc23)c1,RPS6KA1 C-terminal kinase domain,"cell-free assay, competition with immobilised ligand",,1 µM,remaining binding,100%
O=C(Nc1cnn(-c2csc(C(=O)NC3COC3)c2)c1)Nc1ccccc1Cl,RPS6KA1,"enzyme activity, inhibitor",,5 µM,remaining activity,92.4%
COc1ccc2c(c1)O[C@@H](c1ccc(OC)c(OC)c1)C[C@H]2NC(=O)C1(c2ccc3c(c2)OC(F)(F)O3)CC1,RPS6KA1 C-terminal kinase domain,"cell-free assay, competition with immobilised ligand",,1 µM,remaining binding,85%
Cn1cncc1C1=CN(c2ncnc3[nH]cnc23)CCS1,RPS6KA1,"enzyme activity, inhibitor, radiometric",,50 nM,inhibition,13%
CN(c1ncccc1CNc1nc(Nc2ccc3c(c2)CC(=O)N3)ncc1C(F)(F)F)S(C)(=O)=O,RPS6KA1,"enzyme activity, inhibitor",,1 µM,inhibition,84.8%
Oc1cccc(-c2nc(N3CCOCC3)c3oc4ncccc4c3n2)c1,RPS6KA1,"enzyme activity, inhibitor",,10 µM,remaining activity,101%
C#Cc1cccc(Nc2ncnc3cc(OCCOC)c(OCCOC)cc23)c1,RPS6KA1,cell-free assay,,0.5 µM,remaining signal,97.6%
COc1ccc2cc(OCC3(C(=O)O)CN(C(=O)c4ccc(F)cc4)C3)ccc2c1,RPS6KA1 C-terminal kinase domain,"cell-free assay, competition with immobilised ligand",,1 µM,remaining binding,100%
CN(C)c1ncc(F)c(-c2cnn3ncccc23)n1,RPS6KA1 C-terminal kinase domain,"binding, competition with immobilised ligand",,1 µM,remaining binding,100%
COc1cc2ncnc(Nc3ccc(Oc4ccccc4)cc3C)c2cc1OC,RPS6KA1,"enzyme activity, inhibitor",,1 µM,inhibition,6%
CNc1cc(Oc2cc(C(=O)Nc3cc(N4CCN(C)CC4)cc(C(F)(F)F)c3)ccc2C)ncn1,RPS6KA1 C-terminal kinase domain,"target engagement in cells, inhibitor, chemoproteomics",Huh-7,1 µM,inhibition,-27.6%
c1cnn2ncc(-c3ccnc(N4CCC45COC5)n3)c2c1,RPS6KA1 C-terminal kinase domain,"binding, competition with immobilised ligand",,1 µM,remaining binding,56%
CCC(=O)N[C@@H]1CC[C@H](C(=O)N(C)c2ccc(-c3nc4ccccc4o3)cc2)C1,RPS6KA1 N-terminal kinase domain,"cell-free assay, competition with immobilised ligand",,1 µM,remaining binding,100%
COc1cccc2c(NCc3ccccc3)nc(-n3c(N)nc4ccccc43)nc12,RPS6KA1 C-terminal kinase domain,"target engagement in cells, inhibitor, chemoproteomics",,20 mM,inhibition,1%
COc1cc2c(N3CCN(C(=O)Nc4ccc(OC(C)C)cc4)CC3)ncnc2cc1OCCCN1CCCCC1,RPS6KA1,cell-free assay,,0.5 µM,remaining signal,94.8%
CS(=O)(=O)N1CCCC(NC(=O)[C@H](CCC2CCCCC2)NC(=O)c2ccc(CNC(=O)c3cnc4ccccn34)cc2)C1 (some centres unmarked),RPS6KA1 C-terminal kinase domain,"cell-free assay, competition with immobilised ligand",,0.1 µM,remaining binding,92%
CNc1cccc2cc(C(=O)Nc3ccc(C(=O)O)cc3)c(=O)[nH]c12,RPS6KA1,"enzyme activity, inhibitor",,10 µM,inhibition,16%
O=C1NC(=O)c2cc(Nc3ccc(F)cc3)c(Nc3ccc(F)cc3)cc21,RPS6KA1,cell-free assay,,0.5 µM,remaining signal,97.7%
O=C(NCc1ncc(C(F)(F)F)cc1Cl)c1ccc2c(c1)C1(CCS(=O)(=O)CC1)[C@@H](C1CC1)N2S(=O)(=O)c1ccc(F)cc1,RPS6KA1 C-terminal kinase domain,"cell-free assay, competition with immobilised ligand",,1 µM,remaining binding,100%
CCN(CC)c1ccc(C2=NNC(=O)CC2C)cc1[N+](=O)[O-] (centres unmarked),RPS6KA1,"enzyme activity, inhibitor",,10 µM,remaining activity,101%
Cn1nc(C(=O)NCc2ccc(C(=O)O)cc2)cc1-c1ccc2[nH]ccc2c1,RPS6KA1 N-terminal kinase domain,"cell-free assay, competition with immobilised ligand",,0.1 µM,remaining binding,100%
N[C@H]1CCN(c2nccc(-c3cnn4ncccc34)n2)C1,RPS6KA1 C-terminal kinase domain,"binding, competition with immobilised ligand",,1 µM,remaining binding,99%
Nc1nc(NC2CCCCC2)sc1C(=O)c1ccccc1,RPS6KA1,"enzyme activity, inhibitor",,10 µM,remaining activity,67%
